Results reported in ChEMBL document CHEMBL1135824, “Interaction of designed sulfated flavanoids with antithrombin: lessons on the design of organic activators” (J Med Chem, 2002).

What was measured:
[1] = Non ionic interaction with plasma antithrombin at 25 degree Celsius in 20 mM sodium phosphate buffer at a pH 6.0; assay type: ADME, cell-free
[2] = Observed dissociation constant of interaction with plasma antithrombin at 25 degree Celsius in 20 mM sodium phosphate buffer at a pH 6.0; assay type: ADME, cell-free
Method in brief: (§1)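 Human plasma antithrombin (1 µM) with TNS (5 µM) was titrated with the sulfated flavanoid. Buffer was 20 mM sodium phosphate, 0.1 mM EDTA, 0.1% PEG 8000, at pH 6.0 (I 0.025) or 7.4 (I 0.035). Fluorescence decrease was read at 432 nm (excitation 330 nm). KD came from fitting to a quadratic equilibrium binding equation.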

[3] = Second order rate constant for antithrombin inhibition of factor Xa in the presence of activator determined
[4] = Non ionic interaction with plasma antithrombin at 25 degree Celsius in 20 mM sodium phosphate buffer at a pH 7.4; assay type: ADME, cell-free
[5] = Observed dissociation constant of interaction with plasma antithrombin at 25 degree Celsius in 20 mM sodium phosphate buffer at a pH 7.4; assay type: ADME, cell-free; method in brief: as §1
[6] = target: Coagulation factor X (Homo sapiens) (UniProt P00742); assay: Second order rate constant for antithrombin inhibition of factor Xa in the presence of activator determined
Coagulation factor X (Homo sapiens), sequence (P00742 41-179 limits assumed): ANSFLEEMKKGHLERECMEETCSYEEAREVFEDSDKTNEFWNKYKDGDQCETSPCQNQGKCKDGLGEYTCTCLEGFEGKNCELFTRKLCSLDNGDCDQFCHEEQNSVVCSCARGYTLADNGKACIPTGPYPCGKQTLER
Coagulation factor X (Homo sapiens), sequence (P00742 235-488 limits assumed): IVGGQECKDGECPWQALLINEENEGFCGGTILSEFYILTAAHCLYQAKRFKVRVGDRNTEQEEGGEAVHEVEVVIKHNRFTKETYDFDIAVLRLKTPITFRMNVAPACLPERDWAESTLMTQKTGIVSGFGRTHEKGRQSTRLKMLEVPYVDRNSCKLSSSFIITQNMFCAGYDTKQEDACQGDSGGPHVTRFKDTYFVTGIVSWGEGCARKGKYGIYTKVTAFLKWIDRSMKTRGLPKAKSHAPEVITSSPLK

[7] = Dissociation constant of CS-Antithrombin interaction at 25 degree Celsius 20 mM sodium phosphate buffer at pH 6.0 at 0 uM; assay type: functional
[8] = Dissociation constant of CS-Antithrombin interaction at 25 degree Celsius 20 mM sodium phosphate buffer at pH 6.0 at 10 uM; assay type: functional
Method in brief: (§2)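 Competitive titration of CS into plasma antithrombin–TNS complex with tetrasaccharide EFGH″ held at a fixed level, much above antithrombin. Competitor levels spanned 0.67–6.7 × its own antithrombin KD. Run at 25 °C in 20 mM sodium phosphate, 0.1 mM EDTA, 0.1% PEG 8000, pH 6.0, I 0.025. Read-out was the decrease in TNS fluorescence with rising CS. Antithrombin was freshly diluted from pH 7.4 stock.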

[9] = Dissociation constant of CS-Antithrombin interaction at 25 degree Celsius 20 mM sodium phosphate buffer at pH 6.0 at 20 uM; assay type: functional; method in brief: as §2
[10] = Dissociation constant of CS-Antithrombin interaction at 25 degree Celsius 20 mM sodium phosphate buffer at pH 6.0 at 3.0 uM; assay type: functional; method in brief: as §2
[11] = Dissociation constant of CS-Antithrombin interaction at 25 degree Celsius 20 mM sodium phosphate buffer at pH 6.0 at 30 uM; assay type: functional; method in brief: as §2
[12] = Dissociation constant of CS-Antithrombin interaction at 25 degree Celsius 20 mM sodium phosphate buffer at pH 6.0 at 4.5 uM; assay type: functional; method in brief: as §2
[13] = Effect (1 uM) on observed rate constant that accelerated inhibition of factor Xa by antithrombin-CS (0 uM) complex
[14] = Effect (2 uM)on second-order rate constant that accelerated inhibition of factor Xa by antithrombin-CS (0 uM) complex
[15] = Effect (2 uM)on second-order rate constant that accelerated inhibition of factor Xa by antithrombin-CS (50 uM)complex
[16] = Effect (0 uM) on second-order rate constant that accelerated inhibition of factor Xa by antithrombin-CS (50 uM)complex
[17] = Effect (1 uM) on second-order rate constant that accelerated inhibition of factor Xa by antithrombin-CS (50 uM)complex
[18] = Effect (4 uM) on second-order rate constant that accelerated inhibition of factor Xa by antithrombin-CS (0 uM) complex
[19] = Effect (4 uM) on second-order rate constant that accelerated inhibition of factor Xa by antithrombin-CS (50 uM)complex

O=S(=O)(O)Oc1cc2c(c(OS(=O)(=O)O)c1)C[C@@H](OS(=O)(=O)O)[C@H](c1ccc(OS(=O)(=O)O)c(OS(=O)(=O)O)c1)O2 (racemic)
KD non ionic [1]: 470 µM | Kd [2]: 26.1 µM | kACT [3]: 2770 M⁻¹ s⁻¹

O=S(=O)(O)Oc1cc2c(c(OS(=O)(=O)O)c1)C[C@H](OS(=O)(=O)O)[C@@H](c1ccc(OS(=O)(=O)O)c(OS(=O)(=O)O)c1)O2
Kd [4]: 2200 µM | Kd [5]: 17.9 µM | Kd [1]: 1000 µM | Kd [2]: 3.5 µM | K ACT [6]: 6750 M⁻¹ s⁻¹

CO[C@H]1O[C@H](COS(=O)(=O)O)[C@@H](O[C@H]2O[C@@H](C(=O)O)[C@@H](O[C@H]3O[C@H](COS(=O)(=O)O)[C@@H](O[C@H]4O[C@H](C(=O)O)C[C@H](O)[C@H]4O)[C@H](OS(=O)(=O)O)[C@H]3NS(=O)(=O)O)[C@H](O)[C@H]2OS(=O)(=O)O)[C@H](OS(=O)(=O)O)[C@H]1OS(=O)(=O)O
KCS, APP [7]: 3.5 µM | KCS, APP [8]: 3.1 µM | KCS, APP [9]: 3.2 µM | KCS, APP [10]: 4.8 µM | KCS, APP [11]: 2.1 µM | KCS, APP [12]: 3.5 µM | second-order rate constant [13]: 2400 M⁻¹ s⁻¹ | second-order rate constant [14]: 3200 M⁻¹ s⁻¹ | second-order rate constant [15]: 4700 M⁻¹ s⁻¹ | second-order rate constant [16]: 2000 M⁻¹ s⁻¹ | second-order rate constant [17]: 4300 M⁻¹ s⁻¹ | second-order rate constant [18]: 6400 M⁻¹ s⁻¹ | second-order rate constant [19]: 7400 M⁻¹ s⁻¹

O=S(=O)(O)Oc1cc2c(c(OS(=O)(=O)O)c1)C[C@@H](OS(=O)(=O)O)[C@@H](c1ccc(OS(=O)(=O)O)c(OS(=O)(=O)O)c1)O2
Kd [4]: 1100 µM | Kd [5]: 32.3 µM | Kd [1]: 380 µM | Kd [2]: 10.7 µM | K ACT [6]: 3380 M⁻¹ s⁻¹
